In ChEMBL document CHEMBL4364272, “Discovery of a Lead Triphenylethanamine Cholesterol Ester Transfer Protein (CETP) Inhibitor” (ACS Med Chem Lett, 2019):
The source made the active and inactive calls. The rule behind the calls is not given here.

Columns and labels:
[1] = molecular target: T1, Cholesteryl ester transfer protein (Homo sapiens, UniProt P11597); experiment: Inhibition of CETP in human whole plasma assessed as reduction in [3H]-CE/HDL transfer incubated for 2.5 hrs by topcount scintillation counting assay; type: cell-free
T1 sequence (P11597 whole entry): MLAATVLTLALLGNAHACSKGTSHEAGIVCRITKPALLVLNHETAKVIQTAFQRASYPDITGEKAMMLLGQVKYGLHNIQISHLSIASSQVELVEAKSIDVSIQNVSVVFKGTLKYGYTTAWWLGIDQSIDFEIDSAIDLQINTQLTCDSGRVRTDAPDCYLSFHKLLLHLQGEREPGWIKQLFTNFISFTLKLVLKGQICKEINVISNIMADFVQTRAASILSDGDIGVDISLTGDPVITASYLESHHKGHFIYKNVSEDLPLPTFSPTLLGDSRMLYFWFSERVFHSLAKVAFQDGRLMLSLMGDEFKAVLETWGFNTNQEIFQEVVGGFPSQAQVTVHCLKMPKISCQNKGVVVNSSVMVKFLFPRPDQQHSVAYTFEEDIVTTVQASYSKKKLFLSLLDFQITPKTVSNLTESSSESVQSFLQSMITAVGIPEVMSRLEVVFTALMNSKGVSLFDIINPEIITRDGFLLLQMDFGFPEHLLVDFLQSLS
Procedure, shortened: (§1)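 CETP activity was measured by scintillation proximity assay and by human whole plasma assay. Each was run in duplicate at six concentrations, and the mean values were used to calculate IC50.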

[2] = molecular target: T1, Cholesteryl ester transfer protein; experiment: Inhibition of human recombinant CETP assessed as reduction in [3H]CE/HDL transfer incubated for 4 hrs by scintillation proximity assay; procedure, shortened: as §1
[3] = Stability in mouse liver microsomes assessed as parent compound remaining at 50 uM preincubated for 5 to 7 mins followed by NADPH addition and measured 10 mins post-dose by LC-MS/MS; type: ADME, Microsome; details: read-out: Stability
[4] = molecular target: Voltage-gated inwardly rectifying potassium channel KCNH2 (Homo sapiens, UniProt Q12809); experiment: Inhibition of human ERG expressed in HEK293 cells by flux assay
Voltage-gated inwardly rectifying potassium channel KCNH2, sequence (Q12809 whole entry): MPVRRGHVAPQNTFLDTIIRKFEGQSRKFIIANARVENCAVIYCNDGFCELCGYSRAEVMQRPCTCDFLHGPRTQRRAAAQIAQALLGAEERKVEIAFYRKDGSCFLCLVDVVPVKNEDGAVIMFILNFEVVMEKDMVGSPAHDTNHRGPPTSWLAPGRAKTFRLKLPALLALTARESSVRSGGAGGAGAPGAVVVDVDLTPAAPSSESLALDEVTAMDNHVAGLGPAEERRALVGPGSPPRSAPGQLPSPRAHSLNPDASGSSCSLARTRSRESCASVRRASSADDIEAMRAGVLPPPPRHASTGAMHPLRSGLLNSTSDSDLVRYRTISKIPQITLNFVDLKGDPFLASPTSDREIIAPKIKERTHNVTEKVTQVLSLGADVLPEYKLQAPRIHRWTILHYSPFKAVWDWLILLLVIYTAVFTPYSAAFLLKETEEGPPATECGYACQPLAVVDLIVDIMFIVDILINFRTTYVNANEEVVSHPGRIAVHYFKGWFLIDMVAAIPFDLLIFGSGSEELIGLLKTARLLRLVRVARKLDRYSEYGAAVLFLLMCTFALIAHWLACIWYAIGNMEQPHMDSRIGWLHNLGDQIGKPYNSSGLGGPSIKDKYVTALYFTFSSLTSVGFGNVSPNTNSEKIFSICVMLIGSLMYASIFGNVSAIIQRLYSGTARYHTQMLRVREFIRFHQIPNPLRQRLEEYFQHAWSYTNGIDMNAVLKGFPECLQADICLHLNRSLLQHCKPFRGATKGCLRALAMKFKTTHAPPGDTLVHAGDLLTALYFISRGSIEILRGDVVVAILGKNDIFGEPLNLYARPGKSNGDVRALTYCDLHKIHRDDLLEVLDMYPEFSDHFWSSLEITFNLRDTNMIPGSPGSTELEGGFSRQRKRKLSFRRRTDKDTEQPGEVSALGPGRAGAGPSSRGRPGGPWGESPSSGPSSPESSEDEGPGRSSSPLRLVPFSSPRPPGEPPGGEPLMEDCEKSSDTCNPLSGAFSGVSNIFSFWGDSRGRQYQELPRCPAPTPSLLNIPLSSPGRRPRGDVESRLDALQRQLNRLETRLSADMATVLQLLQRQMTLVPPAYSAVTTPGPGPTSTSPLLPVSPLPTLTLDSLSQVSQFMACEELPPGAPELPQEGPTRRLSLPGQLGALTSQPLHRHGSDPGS

[5] = Stability in human liver microsomes assessed as parent compound remaining at 50 uM preincubated for 5 to 7 mins followed by NADPH addition and measured 10 mins post-dose by LC-MS/MS; type: ADME, Microsome; details: read-out: Stability
[6] = Half life in Sprague-Dawley rat at 1 mg/kg, iv or 10 mg/kg, po administered via gavage measured upto 24 hrs by LC-MS/MS; type: ADME, organism-based; details: in vivo
Procedure, shortened: (§2)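 Single IV and oral doses: rat 1 mg/kg IV and 10 mg/kg PO; mouse 5 mg/kg IV and 10 mg/kg PO; monkey 1 mg/kg IV and 5 mg/kg PO. IV vehicle was 10% Cremophor/10% EtOH/80% H2O for rodents and 70% PEG-400/10% EtOH/20% H2O for monkey. Oral vehicle was 15% Miglyol 812/30% Capmul MCM/15% Triacetin/40% Cremophor RH40, or the Cremophor vehicle for rat. Vss, Cl, t1/2 and %F were derived.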

[7] = Oral bioavailability in Sprague-Dawley rat at 10 mg/kg administered via gavage measured upto 24 hrs by LC-MS/MS; type: ADME, organism-based; details: in vivo; procedure, shortened: as §2
[8] = Clearance in Sprague-Dawley rat at 1 mg/kg, iv or 10 mg/kg, po administered via gavage measured upto 24 hrs by LC-MS/MS; type: ADME, organism-based; details: in vivo; procedure, shortened: as §2
Mus musculus [9] = experiment: In vivo inhibition of CETP in hCETP/apoB-100 dual transgenic mouse assessed as reduction in [3H]-CE transfer at 1 mg/kg, po administered via gavage measured after 2 to 8 hrs by radioactivity based assay; type: functional, organism-based
[10] = Volume of distribution at steady state in Sprague-Dawley rat at 1 mg/kg, iv or 10 mg/kg, po administered via gavage measured upto 24 hrs by LC-MS/MS; type: ADME, organism-based; details: in vivo, read-out: Vdss; procedure, shortened: as §2
[11] = molecular target: T2, Cholesteryl ester transfer protein (Homo sapiens) (UniProt P11597); experiment: Potency index, ratio of torcetrapib IC50 to test compound IC50 for inhibition of CETP in human whole plasma; type: cell-free
T2 sequence (whole entry): T1 sequence (P11597 whole entry)

CYP11B1 = experiment: Upregulation of CYP11B1 gene expression in human NCI-H295R cells at 0.1 uM measured after 24 hrs relative to control; type: ADME, cell-based; details: read-out: FC
Procedure, shortened: (§3)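 H295R cells were incubated for 24 h with test agent at 10 μM or angiotensin-II at 0.1 μM. CYP11B1 and CYP11B2 mRNA levels were measured and expressed as fold of control.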

CYP11B2 = experiment: Upregulation of CYP11B2 gene expression in human NCI-H295R cells at 0.1 uM measured after 24 hrs relative to control; type: ADME, cell-based; details: read-out: FC; procedure, shortened: as §3
Mus musculus [12] = experiment: In vivo inhibition of CETP in hCETP/apoB-100 dual transgenic mouse assessed as reduction in [3H]-CE transfer at 10 mg/kg, po administered via gavage measured after 2 to 8 hrs by radioactivity based assay; type: functional, organism-based

Row | SMILES | IC50 [1] | IC50 [2] | remaining at 10 min, 50 µM [3] | remaining at 10 min, 50 µM [5] | IC50 [4] | further results
1 | O=C(CC(O)(C(F)(F)F)C(F)(F)F)N[C@@](Cc1ccccc1)(c1cc(F)cc(C(F)(F)F)c1)c1ccc(Cl)cn1 | 3800 nM | 120 nM | 91% | 92% | 22 µM | –
2 | CN(C)C(C(=O)N[C@](Cc1ccccc1)(c1ccc(F)cc1)c1cc(F)cc(C(F)(F)F)c1)C(O)(C(F)(F)F)C(F)(F)F (stereo partly specified) | 30000 nM | 3300 nM | 82% | 58% | 16 µM | –
3 | NC(C(=O)N[C@@](Cc1ccccc1)(c1cc(F)cc(OC(F)(F)C(F)F)c1)c1ccc(Cl)cn1)C(O)(C(F)(F)F)C(F)(F)F (stereo in doubt; 9a) | 5900 nM | 53 nM | 100% | 100% | > 80 µM | –
4 | CC(C)NC(C(=O)N[C@](Cc1ccccc1)(c1ccc(F)cc1)c1cc(F)cc(C(F)(F)F)c1)C(O)(C(F)(F)F)C(F)(F)F (stereo partly specified) | 7100 nM | 230 nM | 54% | 71% | 63 µM | –
5 | O=C(N[C@@](Cc1ccccc1)(c1cc(F)cc(C(F)(F)F)c1)c1ccc(Cl)cn1)C(O)C(O)(C(F)(F)F)C(F)(F)F (stereo partly specified) | 1400 nM | 35 nM | – | – | – | –
6 | CNC(C(=O)N[C@](Cc1ccccc1)(c1ccc(F)cc1)c1cc(F)cc(C(F)(F)F)c1)C(O)(C(F)(F)F)C(F)(F)F (stereo partly specified) | 6200 nM | 140 nM | 87% | 62% | 13 µM | –
7 | CC[C@H](C)[C@H](NC(=O)[C@H](Cc1ccc(O)cc1)NC(=O)[C@@H](NC(=O)[C@H](CCCNC(=N)N)NC(=O)[C@@H](N)CC(=O)O)C(C)C)C(=O)N[C@@H](Cc1cnc[nH]1)C(=O)N1CCC[C@H]1C(=O)N[C@@H](Cc1ccccc1)C(=O)O [ANGIOTENSIN II] | – | – | – | – | – | fold induction at 24 h, 0.1 µM (CYP11B1): 4; fold induction at 24 h, 0.1 µM (CYP11B2): 4
8 | NC(C(=O)N[C@@](Cc1ccccc1)(c1cc(F)cc(OC(F)(F)C(F)F)c1)c1ccc(Cl)cn1)C(O)(C(F)(F)F)C(F)(F)F (stereo in doubt; 9b) | 940 nM | 80 nM | – | – | – | IC50 ([4]; hek293): > 80 µM
9 | CCOC(=O)N1c2ccc(C(F)(F)F)cc2[C@@H](N(Cc2cc(C(F)(F)F)cc(C(F)(F)F)c2)C(=O)OC)C[C@H]1CC | – | – | – | – | – | inhibition (Mus musculus [12]): Active

Continued, in another order:

Row | IC50 [1] | IC50 [2] | remaining at 10 min, 50 µM [3] | remaining at 10 min, 50 µM [5] | SMILES | IC50 [4] | further results
10 | 58 nM | 5 nM | 100% | 100% | CC(C)Oc1cc([C@@](Cc2ccccc2)(NCC(O)C(O)(C(F)(F)F)C(F)(F)F)c2cc(F)cc(OC(F)(F)C(F)F)c2)ccc1F (stereo partly specified) | 12 µM | –
11 | 200 nM | 26 nM | 68% | 81% | CC(C)Oc1cc([C@@](Cc2ccccc2)(NCC(N)C(O)(C(F)(F)F)C(F)(F)F)c2cc(F)cc(OC(F)(F)C(F)F)c2)ccc1F (stereo partly specified) | > 80 µM | –
12 | 84 nM | 1 nM | 100% | 89% | CC(C)Oc1cc([C@@](Cc2ccccc2)(NC(=O)C(O)C(O)(C(F)(F)F)C(F)(F)F)c2cc(F)cc(OC(F)(F)C(F)F)c2)ccc1F (stereo partly specified) | – | –
13 | 270 nM | 6 nM | 16% | 2% | CC(C)Oc1cc([C@@](Cc2ccccc2)(NC(=O)C(N)C(O)C(F)(F)F)c2cc(F)cc(OC(F)(F)C(F)F)c2)ccc1F (stereo partly specified) | – | –
14 | 56 nM | 3 nM | 90% | 95% | CC(C)Oc1cc([C@@](Cc2ccccc2)(NC(=O)C(N)C(O)(C(F)(F)F)C(F)(F)F)c2cc(F)cc(OC(F)(F)C(F)F)c2)ccc1F (stereo partly specified) | 44 µM | half-life [6]: 114 min; bioavailability [7]: 12%; clearance [8]: 5.4 mL/min/kg; inhibition (Mus musculus [9]): Active; Vd [10]: 0.5 L/kg; Ratio IC50 [11]: 2
15 | 430 nM | 11 nM | 72% | 100% | NC(C(=O)N[C@](Cc1ccccc1)(c1ccc(F)cc1)c1cc(F)cc(C(F)(F)F)c1)C(O)(C(F)(F)F)C(F)(F)F (stereo partly specified) | > 80 µM | –
16 | 140 nM | 5 nM | 100% | 100% | CC(C)(C)Oc1cc([C@@](Cc2ccccc2)(NC(=O)C(N)C(O)(C(F)(F)F)C(F)(F)F)c2cc(F)cc(OC(F)(F)C(F)F)c2)ccc1F (stereo partly specified) | – | –
